Reference: ChEMBL document CHEMBL1240365, “Effects of ceftobiprole and oxacillin on mecA expression in methicillin-resistant Staphylococcus aureus clinical isolates” (2010)
In brackets after ≈: the same amount, converted by molar mass.

How the values were obtained:
Type in all cases: functional
Staphylococcus aureus [1] = assay: Antibacterial activity against beta-lactamase positive SCCmec type 1 methicillin-resistant Staphylococcus aureus isolate 12575 by broth microdilution method
Summary of the method: (§1)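 MIC by broth microdilution in cation-adjusted Mueller-Hinton broth per CLSI recommendations. The isolates were mecA-positive MRSA, SCCmec-typed mainly by multiplex PCR. Every isolate was beta-lactamase positive by whole-cell nitrocefin hydrolysis.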

Staphylococcus aureus [2] = assay: Antibacterial activity against beta-lactamase positive SCCmec type 2 methicillin-resistant Staphylococcus aureus isolate 17357 by broth microdilution method; summary of the method: as §1
Staphylococcus aureus [3] = assay: Induction of mecA gene expression in beta-lactamase positive SCCmec type 3 methicillin-resistant Staphylococcus aureus isolate 12597 at MIC after 1 hr by multiplex PCR method
Staphylococcus aureus [4] = assay: Induction of mecA gene expression in beta-lactamase positive SCCmec type 1 methicillin-resistant Staphylococcus aureus isolate 12192 at MIC after 1 hr by multiplex PCR method
Staphylococcus aureus [5] = assay: Induction of mecA gene expression in beta-lactamase positive SCCmec type 4a methicillin-resistant Staphylococcus aureus isolate 14145 at MIC after 1 hr by multiplex PCR method
Staphylococcus aureus [6] = assay: Antibacterial activity against beta-lactamase positive SCCmec type 3 methicillin-resistant Staphylococcus aureus isolate 14567 by broth microdilution method; summary of the method: as §1
Staphylococcus aureus [7] = assay: Induction of mecA gene expression in beta-lactamase positive SCCmec type 3 methicillin-resistant Staphylococcus aureus isolate 12617 at MIC after 1 hr by multiplex PCR method
Staphylococcus aureus [8] = assay: Antibacterial activity against beta-lactamase positive SCCmec type 1 methicillin-resistant Staphylococcus aureus isolate 11631 by broth microdilution method; summary of the method: as §1
Staphylococcus aureus [9] = assay: Antibacterial activity against beta-lactamase positive SCCmec type 3 methicillin-resistant Staphylococcus aureus isolate 12597 by broth microdilution method; summary of the method: as §1
Staphylococcus aureus [10] = assay: Induction of mecA gene expression in beta-lactamase positive SCCmec type 2 methicillin-resistant Staphylococcus aureus isolate 11218 at MIC after 1 hr by multiplex PCR method
Staphylococcus aureus [11] = assay: Induction of mecA gene expression in beta-lactamase positive SCCmec type 2 methicillin-resistant Staphylococcus aureus isolate 11521 at MIC after 1 hr by multiplex PCR method
Staphylococcus aureus [12] = assay: Antibacterial activity against beta-lactamase positive SCCmec type 3 methicillin-resistant Staphylococcus aureus isolate 12662 by broth microdilution method; summary of the method: as §1
Staphylococcus aureus [13] = assay: Induction of mecA gene expression in beta-lactamase positive SCCmec type 2 methicillin-resistant Staphylococcus aureus isolate 15855 at MIC after 1 hr by multiplex PCR method
Staphylococcus aureus [14] = assay: Antibacterial activity against beta-lactamase positive SCCmec type 4a methicillin-resistant Staphylococcus aureus isolate 14154 by broth microdilution method; summary of the method: as §1
Staphylococcus aureus [15] = assay: Induction of mecA gene expression in beta-lactamase positive SCCmec type 3 methicillin-resistant Staphylococcus aureus isolate 14567 at MIC after 1 hr by multiplex PCR method
Staphylococcus aureus [16] = assay: Antibacterial activity against beta-lactamase positive SCCmec type 4a methicillin-resistant Staphylococcus aureus isolate 12639 by broth microdilution method; summary of the method: as §1
Staphylococcus aureus [17] = assay: Antibacterial activity against beta-lactamase positive SCCmec type 2 methicillin-resistant Staphylococcus aureus isolate 15855 by broth microdilution method; summary of the method: as §1
Staphylococcus aureus [18] = assay: Antibacterial activity against beta-lactamase positive SCCmec type nontypeable methicillin-resistant Staphylococcus aureus isolate 17329 by broth microdilution method; summary of the method: as §1
Staphylococcus aureus [19] = assay: Antibacterial activity against beta-lactamase positive SCCmec type 4a methicillin-resistant Staphylococcus aureus isolate 14145 by broth microdilution method; summary of the method: as §1
Staphylococcus aureus [20] = assay: Induction of mecA gene expression in beta-lactamase positive SCCmec type 1 methicillin-resistant Staphylococcus aureus isolate 11631 at MIC after 1 hr by multiplex PCR method
Staphylococcus aureus [21] = assay: Induction of mecA gene expression in beta-lactamase positive SCCmec type 1 methicillin-resistant Staphylococcus aureus isolate 12575 at MIC after 1 hr by multiplex PCR method
Staphylococcus aureus [22] = assay: Antibacterial activity against beta-lactamase positive SCCmec type 2 methicillin-resistant Staphylococcus aureus isolate 17256 by broth microdilution method; summary of the method: as §1
Staphylococcus aureus [23] = assay: Induction of mecA gene expression in beta-lactamase positive SCCmec type 4a methicillin-resistant Staphylococcus aureus isolate 12639 at MIC after 1 hr by multiplex PCR method
Staphylococcus aureus [24] = assay: Induction of mecA gene expression in beta-lactamase positive SCCmec type 4a methicillin-resistant Staphylococcus aureus isolate 11617 at MIC after 1 hr by multiplex PCR method
Staphylococcus aureus [25] = assay: Induction of mecA gene expression in beta-lactamase positive SCCmec type 5 methicillin-resistant Staphylococcus aureus isolate 12868 at MIC after 1 hr by multiplex PCR method
Staphylococcus aureus [26] = assay: Antibacterial activity against beta-lactamase positive SCCmec type 4a methicillin-resistant Staphylococcus aureus isolate 11617 by broth microdilution method; summary of the method: as §1
Staphylococcus aureus [27] = assay: Antibacterial activity against beta-lactamase positive SCCmec type 5 methicillin-resistant Staphylococcus aureus isolate 12868 by broth microdilution method; summary of the method: as §1
Staphylococcus aureus [28] = assay: Induction of mecA gene expression in beta-lactamase positive SCCmec type 2 methicillin-resistant Staphylococcus aureus isolate 17357 at MIC after 1 hr by multiplex PCR method
Staphylococcus aureus [29] = assay: Antibacterial activity against beta-lactamase positive SCCmec type 2 methicillin-resistant Staphylococcus aureus isolate 11521 by broth microdilution method; summary of the method: as §1
Staphylococcus aureus [30] = assay: Induction of mecA gene expression in beta-lactamase positive SCCmec type nontypeable methicillin-resistant Staphylococcus aureus isolate 17329 at MIC after 1 hr by multiplex PCR method
Staphylococcus aureus [31] = assay: Induction of mecA gene expression in beta-lactamase positive SCCmec type 2 methicillin-resistant Staphylococcus aureus isolate 17256 at MIC after 1 hr by multiplex PCR method
Staphylococcus aureus [32] = assay: Antibacterial activity against beta-lactamase positive SCCmec type 1 methicillin-resistant Staphylococcus aureus isolate 12192 by broth microdilution method; summary of the method: as §1
Staphylococcus aureus [33] = assay: Antibacterial activity against beta-lactamase positive SCCmec type 3 methicillin-resistant Staphylococcus aureus isolate 12617 by broth microdilution method; summary of the method: as §1
Staphylococcus aureus [34] = assay: Antibacterial activity against beta-lactamase positive SCCmec type 2 methicillin-resistant Staphylococcus aureus isolate 11218 by broth microdilution method; summary of the method: as §1
Staphylococcus aureus [35] = assay: Induction of mecA gene expression in beta-lactamase positive SCCmec type 4a methicillin-resistant Staphylococcus aureus isolate 14154 at MIC after 1 hr by multiplex PCR method
Staphylococcus aureus [36] = assay: Induction of mecA gene expression in beta-lactamase positive SCCmec type 3 methicillin-resistant Staphylococcus aureus isolate 12662 at MIC after 1 hr by multiplex PCR method

Structure (SMILES) | MIC (Staphylococcus aureus [1]) | MIC (Staphylococcus aureus [2]) | fold change (FC) (Staphylococcus aureus [3]) | fold change (FC) (Staphylococcus aureus [4]) | fold change (FC) (Staphylococcus aureus [5]) | MIC (Staphylococcus aureus [6]) | fold change (FC) (Staphylococcus aureus [7]) | MIC (Staphylococcus aureus [8]) | MIC (Staphylococcus aureus [9]) | fold change (FC) (Staphylococcus aureus [10]) | fold change (FC) (Staphylococcus aureus [11]) | MIC (Staphylococcus aureus [12]) | fold change (FC) (Staphylococcus aureus [13]) | MIC (Staphylococcus aureus [14]) | fold change (FC) (Staphylococcus aureus [15]) | MIC (Staphylococcus aureus [16]) | MIC (Staphylococcus aureus [17]) | MIC (Staphylococcus aureus [18]) | MIC (Staphylococcus aureus [19]) | fold change (FC) (Staphylococcus aureus [20]) | also measured
Nc1nc(/C(=N/O)C(=O)N[C@@H]2C(=O)N3C(C(=O)O)=C(/C=C4\CCN([C@@H]5CCNC5)C4=O)CS[C@H]23)ns1 [CEFTOBIPROLE] | 2 µg/mL (≈ 3.74 µM) | 4 µg/mL (≈ 7.48 µM) | 24 | 53 | 14 | 2 µg/mL (≈ 3.74 µM) | 38 | 2 µg/mL (≈ 3.74 µM) | 2 µg/mL (≈ 3.74 µM) | 3 | 49 | 0.5 µg/mL (≈ 0.935 µM) | 57 | 1 µg/mL (≈ 1.87 µM) | 27 | 0.5 µg/mL (≈ 0.935 µM) | 1 µg/mL (≈ 1.87 µM) | 4 µg/mL (≈ 7.48 µM) | 1 µg/mL (≈ 1.87 µM) | 65 | fold change (FC) (Staphylococcus aureus [21]): 52; MIC (Staphylococcus aureus [22]): 4 µg/mL (≈ 7.48 µM); fold change (FC) (Staphylococcus aureus [23]): 5; fold change (FC) (Staphylococcus aureus [24]): 30; fold change (FC) (Staphylococcus aureus [25]): 20; MIC (Staphylococcus aureus [26]): 0.5 µg/mL (≈ 0.935 µM); MIC (Staphylococcus aureus [27]): 0.5 µg/mL (≈ 0.935 µM); fold change (FC) (Staphylococcus aureus [28]): 3; MIC (Staphylococcus aureus [29]): 0.5 µg/mL (≈ 0.935 µM); fold change (FC) (Staphylococcus aureus [30]): 4; fold change (FC) (Staphylococcus aureus [31]): 3; MIC (Staphylococcus aureus [32]): 2 µg/mL (≈ 3.74 µM); MIC (Staphylococcus aureus [33]): 2 µg/mL (≈ 3.74 µM); MIC (Staphylococcus aureus [34]): 0.5 µg/mL (≈ 0.935 µM); fold change (FC) (Staphylococcus aureus [35]): 20; fold change (FC) (Staphylococcus aureus [36]): 22
Cc1onc(-c2ccccc2)c1C(=O)N[C@@H]1C(=O)N2[C@@H]1SC(C)(C)[C@@H]2C(=O)O [OXACILLIN] | > 256 µg/mL | > 256 µg/mL | 31 | 41 | 5 | 256 µg/mL (≈ 638 µM) | 50 | > 256 µg/mL | > 256 µg/mL | 3 | 13 | 256 µg/mL (≈ 638 µM) | 25 | 16 µg/mL (≈ 39.9 µM) | 27 | 64 µg/mL (≈ 159 µM) | 256 µg/mL (≈ 638 µM) | 256 µg/mL (≈ 638 µM) | 16 µg/mL (≈ 39.9 µM) | 66 | fold change (FC) (Staphylococcus aureus [21]): 69; MIC (Staphylococcus aureus [22]): 256 µg/mL (≈ 638 µM); fold change (FC) (Staphylococcus aureus [23]): 2; fold change (FC) (Staphylococcus aureus [24]): 5; fold change (FC) (Staphylococcus aureus [25]): 2; MIC (Staphylococcus aureus [26]): 8 µg/mL (≈ 19.9 µM); MIC (Staphylococcus aureus [27]): 4 µg/mL (≈ 9.96 µM); fold change (FC) (Staphylococcus aureus [28]): 15; MIC (Staphylococcus aureus [29]): 256 µg/mL (≈ 638 µM); fold change (FC) (Staphylococcus aureus [30]): 50; fold change (FC) (Staphylococcus aureus [31]): 4; MIC (Staphylococcus aureus [32]): > 256 µg/mL; MIC (Staphylococcus aureus [33]): > 256 µg/mL; MIC (Staphylococcus aureus [34]): 32 µg/mL (≈ 79.7 µM); fold change (FC) (Staphylococcus aureus [35]): 6; fold change (FC) (Staphylococcus aureus [36]): 18
